Experimental data published in ChEMBL document CHEMBL3259711, “Synthesis, anti-HIV and cytostatic evaluation of 3'-deoxy-3'-fluorothymidine (FLT) pro-nucleotides” (Bioorg Med Chem Lett, 2014).

Key:
CCRF-CEM [1] = assay: Cytostatic activity against thymidine kinase-deficient human CEM cells assessed as inhibition of cell proliferation after 48 hrs by Coulter counter analysis; assay type: functional, cell-based
How it was run: (§1)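 Tumour cells ((5–7.5) × 10⁴ per well) grown with test compound for 48 h at 37 °C, humidified CO₂; cells counted by Coulter counter. IC₅₀ = concentration inhibiting proliferation by 50%. Means of at least 2–3 independent experiments.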

CCRF-CEM [2] = assay: Cytostatic activity against human CEM/0 cells expressing thymidine kinase assessed as inhibition of cell proliferation after 48 hrs by Coulter counter analysis; assay type: functional, cell-based; how it was run: as §1
[3] = system: Human immunodeficiency virus 1; assay: Antiretroviral activity against HIV-1 3B infected in human CEM/0 cells expressing thymidine kinase assessed as inhibition of virus-induced giant cell formation after 4 to 5 days by microscopic analysis; assay type: functional, organism-based; details: Human immunodeficiency virus 1, 3B, CCRF-CEM
How it was run: (§2)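 CEM cells (~3 × 10⁵/mL; wild-type or thymidine kinase-deficient) infected with 100 CCID₅₀/mL HIV-1(IIIB) or HIV-2(ROD) with serial compound dilutions; 4–5 days at 37 °C, humidified CO₂. Syncytium (giant cell) formation scored microscopically; EC₅₀ = concentration inhibiting giant cell formation by 50%. Means of at least 2–3 independent experiments.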

[4] = system: Human immunodeficiency virus 2; assay: Antiretroviral activity against HIV-2 ROD infected in human CEM/0 cells expressing thymidine kinase assessed as inhibition of virus-induced giant cell formation after 4 to 5 days by microscopic analysis; assay type: functional, organism-based; details: Human immunodeficiency virus 2, ISOLATE ROD, CCRF-CEM; how it was run: as §2
[5] = system: Human immunodeficiency virus 2; assay: Antiretroviral activity against HIV-2 ROD infected in thymidine kinase-deficient human CEM cells assessed as inhibition of virus-induced giant cell formation after 4 to 5 days by microscopic analysis; assay type: functional, organism-based; details: Human immunodeficiency virus 2, ISOLATE ROD, CCRF-CEM; how it was run: as §2
L1210 = assay: Cytostatic activity against mouse L1210 cells assessed as inhibition of cell proliferation after 48 hrs by Coulter counter analysis; assay type: functional, cell-based; details: L1210, 48 h; how it was run: as §1
CCRF-CEM [6] = assay: Cytostatic activity against thymidine kinase-deficient human CEM cells assessed as inhibition of cell proliferation at EC50 after 48 hrs by Coulter counter analysis; assay type: cell-based
[7] = Cytostatic activity against human CEM/0 cells expressing thymidine kinase assessed as inhibition of cell proliferation at EC50 after 48 hrs by Coulter counter analysis; assay type: cell-based; details: ccrf-cem
[8] = system: Human immunodeficiency virus 2; assay: Ratio of EC50 for HIV-2 ROD infected in thymidine kinase-deficient human CEM cells to EC50 for HIV-2 ROD infected in human CEM/0 cells expressing thymidine kinase; assay type: functional, ISOLATE ROD, CCRF-CEM

Structure (SMILES) | IC50 (CCRF-CEM [1]) | IC50 (CCRF-CEM [2]) | EC50 [3] | EC50 [4] | EC50 [5] | IC50 (L1210) | Activity (CCRF-CEM [6]) | Activity [7] | Ratio EC50 [8]
CCOC(=O)[C@H](C)NP(=O)(OC[C@H]1O[C@@H](n2cc(C)c(=O)[nH]c2=O)C[C@@H]1F)Oc1cccc2ccccc12 (some centres undefined) | 138 µM | 81 µM | 160 nM | 180 nM | 5.2 µM | 6 µM |  |  | 
Cc1cn([C@H]2C[C@H](F)[C@@H](COP(=O)(N[C@@H](C)C(=O)OCC(C)(C)C)Oc3cccc4ccccc34)O2)c(=O)[nH]c1=O (some centres undefined) | 20 µM | 14 µM | 32 nM | 80 nM | 0.87 µM | 1.9 µM | Non-toxic | Non-toxic | 10
COC(=O)[C@H](C)NP(=O)(OC[C@H]1O[C@@H](n2cc(C)c(=O)[nH]c2=O)C[C@@H]1F)Oc1ccccc1 (some centres undefined) | > 250 µM | > 250 µM | 550 nM | 1300 nM | 4.7 µM | 8.2 µM |  |  | 
Cc1cn([C@H]2C[C@H](F)[C@@H](COP(=O)(N[C@@H](C)C(=O)OCc3ccccc3)N[C@@H](C)C(=O)OCc3ccccc3)O2)c(=O)[nH]c1=O | 22 µM | 17 µM | 36 nM | 130 nM | 1 µM | 1.2 µM | Non-toxic | Non-toxic | 
Cc1cn([C@H]2C[C@H](F)[C@@H](COP(=O)(N[C@@H](C)C(=O)OC(C)C)Oc3ccccc3)O2)c(=O)[nH]c1=O (some centres undefined) | > 250 µM | 145 µM | 750 nM | 1100 nM | 28 µM | 23 µM |  |  | 
CCOC(=O)[C@H](C)NP(=O)(OC[C@H]1O[C@@H](n2cc(C)c(=O)[nH]c2=O)C[C@@H]1F)Oc1ccccc1 (some centres undefined) | > 250 µM | > 250 µM | 100 nM | 240 nM | 1.3 µM | 4.4 µM |  |  | 
Cc1cn([C@H]2C[C@H](F)[C@@H](COP(=O)(N[C@@H](C)C(=O)OCc3ccccc3)Oc3cccc4ccccc34)O2)c(=O)[nH]c1=O (some centres undefined) | 57 µM | 54 µM | 120 nM | 180 nM | 2.1 µM | 5.2 µM |  |  | 
Cc1cn([C@H]2C[C@H](F)[C@@H](COP(=O)(N[C@@H](C)C(=O)OC(C)(C)C)Oc3ccccc3)O2)c(=O)[nH]c1=O (some centres undefined) | > 250 µM | 124 µM | 290 nM | 900 nM | > 50 µM | 6.3 µM |  |  | 
Cc1cn([C@H]2C[C@H](F)[C@@H](COP(=O)(N[C@@H](C)C(=O)OCc3ccccc3)Oc3ccccc3)O2)c(=O)[nH]c1=O (some centres undefined) | 172 µM | 117 µM | 130 nM | 180 nM | 2 µM | 5.8 µM |  |  | 
Cc1cn([C@H]2C[C@H](F)[C@@H](COP(=O)(N[C@@H](C)C(=O)OC(C)(C)C)Oc3cccc4ccccc34)O2)c(=O)[nH]c1=O (some centres undefined) | > 250 µM | 148 µM | 2300 nM | 4700 nM | > 50 µM | 36 µM |  |  | 
Cc1cn([C@H]2C[C@H](F)[C@@H](CO)O2)c(=O)[nH]c1=O [ALOVUDINE] | > 250 µM | 39 µM | 6.2 nM | 18 nM | > 50 µM | 0.081 µM |  |  | > 1000
Cc1cn([C@H]2C[C@H](F)[C@@H](COP(=O)(N[C@@H](C)C(=O)OCC(C)(C)C)N[C@@H](C)C(=O)OCC(C)(C)C)O2)c(=O)[nH]c1=O | 43 µM | 66 µM | 17 nM | 45 nM | 20 µM | 3.8 µM |  |  | 
Cc1cn([C@H]2C[C@H](F)[C@@H](COP(=O)(N[C@@H](C)C(=O)OC(C)C)Oc3cccc4ccccc34)O2)c(=O)[nH]c1=O (some centres undefined) | > 250 µM | 206 µM | 560 nM | 1000 nM | > 50 µM | 24 µM |  |  | 
Cc1cn([C@H]2C[C@H](F)[C@@H](COP(=O)(N[C@@H](C)C(=O)OC3CCCCC3)Oc3cccc4ccccc34)O2)c(=O)[nH]c1=O (some centres undefined) | 20 µM | 13 µM | 48 nM | 140 nM | 2 µM | 2.9 µM | Non-toxic | Non-toxic | 
COC(=O)[C@H](C)NP(=O)(OC[C@H]1O[C@@H](n2cc(C)c(=O)[nH]c2=O)C[C@@H]1F)Oc1cccc2ccccc12 (some centres undefined) | 112 µM | 66 µM | 430 nM | 650 nM | 3 µM | 3 µM |  |  | 
COP(=O)(N[C@@H](C)C(=O)OCc1ccccc1)OC[C@H]1O[C@@H](n2cc(C)c(=O)[nH]c2=O)C[C@@H]1F (some centres undefined) | > 250 µM | 100 µM | 650 nM | 1600 nM | 89 µM | 43 µM |  |  | 
